{"source": "paper PMC3984342", "about": "(mAbs, 2013)", "molecules": {"B1": {"name": "ch-mAb7F9: human-mouse chimeric anti-METH monoclonal antibody; mAb7F9 variable region joined to human IgG2κ constant domains (antibody, V domains shown)", "VH": "EIQLQQSGPELGKPGASVKVSCRASGFSFADYYIYWVKQSHGKSLELIGYIDPFNGGDTYNQIFKGKATLTVDKSSSTAFMYLNSLTSEDSAVYYCAAFRNPSFDFWGQGTTLTVSS", "VL": "QIVLIQSPPIMSASPGEKVTLTCSASSSVSSRYLYWYQQKPGSSPKLWIYGTSNLASGVPARFSGSGSGTSFSLTISSMEAEDAASYFCHQWSSFPFTFGSGTKLEIK"}}, "key": {"[1]": {"conditions": "METH alone, no antibody; ref Riviere et al.[21]; cited from earlier work"}, "[2]": {"test": "Prediction of human elimination half-life from rat values", "set-up": "species or system humans", "conditions": "extrapolated from rat: human ClT about one-third of rat, similar Vdss"}, "[3]": {"test": "GLP in vivo rat toxicology study"}, "[4]": {"assay_type": "in vivo, Male, Sprague Dawley rats", "conditions": "rats, single antibody dose, throughout the study", "outline": "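Body weights and general health observations were recorded for each rat throughout the 3-week study after the single IV antibody dose and 24-h SC challenge. Body weight and hematocrit are given as mean ± standard deviation.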"}, "[5]": {"test": "Preliminary surface plasmon resonance study of on-off rates", "assay_type": "binding", "conditions": "data not shown"}, "[6]": {"test": "Isothermal titration calorimetry", "assay_type": "binding", "outline": "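For isothermal titration calorimetry, 86 μM METH was titrated into 5 μM antibody at 307 rpm. Each run had 28 injections of 10 μL, spaced 200 s, at 37 °C in PBS pH 6.5. A one-site model gave N, ΔH, ΔS and the association constant (the reciprocal of KD). Activity was derived from N and molecular weights, with 2.07 μg METH/mg mAb taken as 100% active.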"}, "[7]": {"test": "METH pharmacokinetics in rats after anti-METH mAb treatment", "assay_type": "in vivo, Male, Sprague Dawley rats", "conditions": "rat", "outline": "(§1)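 Male Sprague Dawley rats (n = 12/group), housed individually, got a single IV antibody dose via tail vein over about 2 min. The dose was ultracentrifuged (~100,000 g, 1 h, 5 °C) and diluted in PBS (15 mM sodium phosphate, 150 mM NaCl). METH 1 mg/kg (in 0.9% NaCl) or saline was given SC 24 h later. Six tail-vein samples were drawn over 3 wk. Non-compartmental sparse-sampling analysis used mean concentration per time point: ClT = D/AUC, Vdss = D·AUMC/AUC², […].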"}, "[8]": {"test": "Modified radioimmunoassay", "assay_type": "binding", "conditions": "modified RIA, [3H]-METH tracer, complete inhibition curve"}, "[9]": {"test": "GLP human tissue cross-reactivity study", "conditions": "human tissues, results not shown"}, "[10]": {"test": "Ch-mAb7F9 pharmacokinetics in rats", "assay_type": "in vivo, Male, Sprague Dawley rats", "conditions": "for ClT / Vdss / t1/2λz: rat", "outline": "as §1"}, "[11]": {"conditions": "ch-mAb7F9 15 mg/kg IV, saline challenge"}, "[12]": {"conditions": "ch-mAb7F9 15 mg/kg IV, with METH 1 mg/kg SC 24 h later"}, "[13]": {"conditions": "ch-mAb7F9 150 mg/kg IV, saline challenge"}, "[14]": {"conditions": "ch-mAb7F9 150 mg/kg IV, with METH 1 mg/kg SC 24 h later"}}, "note": "Like-named read-outs stand apart in the source and are kept apart here."}
{"molecule": "(+)-methamphetamine", "values": [{"measurement": "METH ClT", "setting": "[1]", "result": 181400, "unit": "mL/day/kg"}, {"measurement": "METH Vdss", "setting": "[1]", "result": 9, "unit": "L/kg"}, {"measurement": "METH t1/2λz", "setting": "[1]", "result": 1.1, "unit": "h"}]}
{"molecule": "B1", "values": [{"measurement": "predicted t1/2λz in humans", "setting": "[2]", "result": "≤ 3", "unit": "wk"}, {"measurement": "elimination half-life", "setting": "[3]; GLP rat toxicology study, samples for 56 d, results not shown", "result": "190 to 288", "unit": "h"}, {"measurement": "no-observed-adverse-effect level, NOAEL", "setting": "[3]; rat, single doses, GLP", "result": 400, "unit": "mg/kg"}, {"measurement": "health changes (eating behavior, body weight)", "setting": "[4]", "result": "no significant health changes"}, {"measurement": "on-off rates of METH binding", "setting": "[5]", "result": "both reactions are fast"}, {"measurement": "average activity (capacity for binding METH per quantity of mAb)", "setting": "[6]; first GMP-compliant lot, converted from ITC stoichiometry", "result": 1.96, "unit": "μg METH bound per mg mAb"}, {"measurement": "Kd", "setting": "[6]; read-out: KD (ITC, average), ITC, 37 °C, PBS pH 6.5", "result": 49, "unit": "nM"}, {"measurement": "decrease of METH clearance compared with mAb7F9", "setting": "[7]; 150 mg/kg mAb dose", "result": "approximately 50%"}, {"measurement": "METH ClT", "setting": "[7]; METH 1 mg/kg SC 24 h after mAb 15 mg/kg IV", "result": 13800, "unit": "mL/day/kg"}, {"measurement": "METH ClT", "setting": "[7]; METH 1 mg/kg SC 24 h after mAb 150 mg/kg IV", "result": 926, "unit": "mL/day/kg"}, {"measurement": "decrease of METH Vdss compared with METH alone", "setting": "[7]; ch-mAb7F9 15 mg/kg", "result": "~ 5 fold"}, {"measurement": "increase in METH t1/2λz compared with METH alone", "setting": "[7]; ch-mAb7F9 15 mg/kg", "result": 2.1, "unit": "fold"}, {"measurement": "decrease of METH ClT compared with METH alone", "setting": "[7]; ch-mAb7F9 15 mg/kg (low dose)", "result": 13, "unit": "fold"}, {"measurement": "decrease of METH Vdss compared with METH alone", "setting": "[7]; ch-mAb7F9 150 mg/kg", "result": "~25", "unit": "fold"}, {"measurement": "increase in METH t1/2λz compared with METH alone", "setting": "[7]; ch-mAb7F9 150 mg/kg", "result": 5.9, "unit": "fold"}, {"measurement": "decrease of METH ClT compared with METH alone", "setting": "[7]; ch-mAb7F9 150 mg/kg (high dose)", "result": 196, "unit": "fold"}, {"measurement": "Kd", "setting": "[8]", "result": 6.9, "unit": "nM"}, {"measurement": "tissue staining", "setting": "[9]", "result": "the staining was cytoplasmic"}, {"measurement": "ClT", "setting": "[10]; [11]", "result": 6.9, "unit": "mL/day/kg"}, {"measurement": "Vdss", "setting": "[10]; [11]", "result": 0.1084, "unit": "L/kg"}, {"measurement": "t1/2λz", "setting": "[10]; [11]", "result": 262, "unit": "h"}, {"measurement": "ClT", "setting": "[10]; [12]", "result": 6.1, "unit": "mL/day/kg"}, {"measurement": "Vdss", "setting": "[10]; [12]", "result": 0.1151, "unit": "L/kg"}, {"measurement": "t1/2λz", "setting": "[10]; [12]", "result": 314, "unit": "h"}, {"measurement": "ClT", "setting": "[10]; [13]", "result": 6.5, "unit": "mL/day/kg"}, {"measurement": "Vdss", "setting": "[10]; [13]", "result": 0.1083, "unit": "L/kg"}, {"measurement": "t1/2λz", "setting": "[10]; [13]", "result": 276, "unit": "h"}, {"measurement": "ClT", "setting": "[10]; [14]", "result": 7.6, "unit": "mL/day/kg"}, {"measurement": "Vdss", "setting": "[10]; [14]", "result": 0.1082, "unit": "L/kg"}, {"measurement": "t1/2λz", "setting": "[10]; [14]", "result": 235, "unit": "h"}, {"measurement": "t1/2λz (range over groups)", "setting": "[10]; rats, current studies, 15 and 150 mg/kg", "result": "240 to 312", "unit": "h"}]}
